# According to ChEMBL document CHEMBL1153113, “Discovery of potent, selective, and orally bioavailable PDE5 inhibitor: Methyl-4-(3-chloro-4-methoxybenzylamino)-8-(2-hydroxyethyl)-7-methoxyquinazolin-6-ylmethylcarbamate (CKD 533)” (Bioorg Med Chem Lett, 2010):
# The source made the active and inactive calls. The calls are words filed in the database; no cut-off is given here.
# Assays:
# [1] = biological target: T1, Rod cGMP-specific 3',5'-cyclic phosphodiesterase subunit alpha (Bos taurus, UniProt P11541); experiment: Inhibition of bovine retina PDE6
# T1 sequence (P11541 whole entry): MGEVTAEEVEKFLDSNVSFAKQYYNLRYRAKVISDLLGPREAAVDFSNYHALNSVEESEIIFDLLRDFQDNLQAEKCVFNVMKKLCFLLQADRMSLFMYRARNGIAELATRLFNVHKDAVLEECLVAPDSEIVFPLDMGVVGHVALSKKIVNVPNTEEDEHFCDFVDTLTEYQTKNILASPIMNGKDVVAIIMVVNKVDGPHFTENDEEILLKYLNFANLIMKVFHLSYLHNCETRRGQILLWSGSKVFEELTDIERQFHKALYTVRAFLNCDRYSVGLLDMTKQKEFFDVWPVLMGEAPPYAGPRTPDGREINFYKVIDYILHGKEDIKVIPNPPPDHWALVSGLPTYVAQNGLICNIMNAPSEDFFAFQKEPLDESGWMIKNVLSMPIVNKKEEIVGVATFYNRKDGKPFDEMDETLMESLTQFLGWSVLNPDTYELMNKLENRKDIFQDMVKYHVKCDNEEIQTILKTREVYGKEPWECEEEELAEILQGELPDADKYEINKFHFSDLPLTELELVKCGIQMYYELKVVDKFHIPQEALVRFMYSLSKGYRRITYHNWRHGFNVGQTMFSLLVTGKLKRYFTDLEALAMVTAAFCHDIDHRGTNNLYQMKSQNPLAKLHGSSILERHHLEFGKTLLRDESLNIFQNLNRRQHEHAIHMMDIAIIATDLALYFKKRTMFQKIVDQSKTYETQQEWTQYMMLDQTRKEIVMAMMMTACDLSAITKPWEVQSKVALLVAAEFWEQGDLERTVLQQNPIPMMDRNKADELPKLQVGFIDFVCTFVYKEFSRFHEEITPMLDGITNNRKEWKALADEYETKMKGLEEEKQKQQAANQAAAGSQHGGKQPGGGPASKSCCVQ
# [2] = biological target: cGMP-specific 3',5'-cyclic phosphodiesterase (Bos taurus, UniProt Q28156); experiment: Inhibition of bovine platelet PDE5
# [3] = biological target: Dual 3',5'-cyclic-AMP and -GMP phosphodiesterase 11A (Homo sapiens, UniProt Q9HCR9); experiment: Inhibition of human recombinant PDE11
# Sequence of Dual 3',5'-cyclic-AMP and -GMP phosphodiesterase 11A (Q9HCR9 whole entry): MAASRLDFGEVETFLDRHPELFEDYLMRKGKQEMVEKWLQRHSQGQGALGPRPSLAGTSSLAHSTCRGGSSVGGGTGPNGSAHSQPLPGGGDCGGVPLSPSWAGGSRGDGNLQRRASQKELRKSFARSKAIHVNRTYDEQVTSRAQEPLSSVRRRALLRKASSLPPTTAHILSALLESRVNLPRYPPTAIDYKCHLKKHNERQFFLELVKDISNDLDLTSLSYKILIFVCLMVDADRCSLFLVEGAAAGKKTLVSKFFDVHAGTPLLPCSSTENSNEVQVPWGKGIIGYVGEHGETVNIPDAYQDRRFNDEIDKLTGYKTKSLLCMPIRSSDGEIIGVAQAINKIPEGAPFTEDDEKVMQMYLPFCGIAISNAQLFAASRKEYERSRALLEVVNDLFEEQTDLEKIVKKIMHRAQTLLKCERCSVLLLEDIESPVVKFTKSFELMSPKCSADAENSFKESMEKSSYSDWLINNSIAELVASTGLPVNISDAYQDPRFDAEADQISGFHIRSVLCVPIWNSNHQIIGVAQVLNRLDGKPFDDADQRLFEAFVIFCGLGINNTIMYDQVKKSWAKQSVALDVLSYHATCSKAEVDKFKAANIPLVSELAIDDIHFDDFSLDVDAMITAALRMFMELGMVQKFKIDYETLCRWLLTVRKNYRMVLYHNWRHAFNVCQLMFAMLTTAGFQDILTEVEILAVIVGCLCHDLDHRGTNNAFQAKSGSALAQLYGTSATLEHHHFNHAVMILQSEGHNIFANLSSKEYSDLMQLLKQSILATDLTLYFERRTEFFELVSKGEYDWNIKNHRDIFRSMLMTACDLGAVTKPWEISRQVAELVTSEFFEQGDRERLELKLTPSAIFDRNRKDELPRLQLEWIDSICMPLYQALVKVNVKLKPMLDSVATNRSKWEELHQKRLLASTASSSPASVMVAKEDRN
# [4] = Metabolic stability in human liver microsomes assessed as compound remaining after 1 hr; assay type: ADME, Microsome; details: read-out: Stability
# Outline: (§1)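 Liver microsomes (human, rat or rabbit) incubated with compound (5) in pH 7.4 phosphate buffer with an NADPH-regenerating system (2.5 mM MgCl2, 2.5 mM glucose-6-phosphate, 1 mM NADP, 1 U/ml G6P dehydrogenase) at 37 °C for 1 h. Human microsomes at 1.25 mg/ml. Read-out was % parent remaining; metabolites analysed by LC/MS.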
# Liver microsomes = experiment: Metabolic stability in human liver microsomes; assay type: ADME, Microsome; outline: as §1
# Oryctolagus cuniculus [5] = experiment: Inhibition of erectile dysfunction in New Zealand white rabbit assessed as induction of SNP-potentiated penile erection at 0.3 mg/kg, po after 2 hrs; assay type: functional, organism-based; design: dose 0.3 mg/kg
# Outline: (§2)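 Conscious New Zealand white rabbits, 3–4 kg, n = 4. Compound given orally, dissolved in distilled water. SNP (0.1 mg/kg in saline) injected 2 h later. Penile length (covered plus mucosa area) measured in cm with sliding calipers over a total of 2 h after dosing.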
# [6] = Metabolic stability in rabbit liver microsomes assessed as compound remaining after 1 hr; assay type: ADME, Oryctolagus cuniculus, Microsome; details: read-out: Stability; outline: as §1
# [7] = Metabolic stability in rat liver microsomes assessed as compound remaining after 1 hr; assay type: ADME, Microsome; details: read-out: Stability; outline: as §1
# Oryctolagus cuniculus [8] = experiment: Inhibition of erectile dysfunction in New Zealand white rabbit assessed as induction of SNP-potentiated penile erection at 3 mg/kg, po after 2 hrs; assay type: functional, organism-based; design: dose 3 mg/kg; outline: as §2
# [9] = Permeability across human Caco-2 cells; assay type: ADME, cell-based; details: read-out: permeability
# [10] = Tmax in rat at 10 mg/kg, po; assay type: ADME, organism-based; design: dose 10 mg/kg, route oral; details: in vivo
# Outline: (§3)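 Oral dosing at 10 mg/kg in 0.5% Tween 80, given as the HCl salt, with n = 4 animals per species. Plasma PK parameters were determined: Tmax, Cmax, half-life and AUClast.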
# [11] = AUClast in rabbit at 10 mg/kg, po; assay type: ADME, organism-based, Oryctolagus cuniculus; design: time 0 - last, dose 10 mg/kg, route oral; details: plasma; outline: as §3
# [12] = Cmax in rat at 10 mg/kg, po; assay type: ADME, organism-based; design: dose 10 mg/kg, route oral; details: in vivo; outline: as §3
# [13] = Half life in rat at 10 mg/kg, po; assay type: ADME, organism-based; design: dose 10 mg/kg, route oral; details: in vivo; outline: as §3
# [14] = Tmax in rabbit at 10 mg/kg, po; assay type: ADME, organism-based, Oryctolagus cuniculus; design: dose 10 mg/kg, route oral; details: in vivo; outline: as §3
# [15] = AUClast in rat at 10 mg/kg, po; assay type: ADME, organism-based; design: time 0 - last, dose 10 mg/kg, route oral; details: plasma; outline: as §3
# [16] = Cmax in rabbit at 10 mg/kg, po; assay type: ADME, organism-based, Oryctolagus cuniculus; design: dose 10 mg/kg, route oral; details: in vivo; outline: as §3
# [17] = Half life in rabbit at 10 mg/kg, po; assay type: ADME, organism-based, Oryctolagus cuniculus; design: dose 10 mg/kg, route oral; details: in vivo; outline: as §3
# [18] = Aqueous solubility of the compound; assay type: physicochemical; details: aqueous medium
# [19] = Inhibition of bovine heart PDE1; design: species or system Bos taurus
# Outline: (§4)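 Enzyme sources: PDE1 from bovine heart, PDE2 from bovine heart, PDE3 from bovine platelet, PDE4 human recombinant, PDE6 from bovine retina, PDE11 human recombinant. IC50 values are the mean of more than 2 determinations.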
# [20] = Cytotoxicity against mouse L5178Y cells; assay type: cell-based
# [21] = Inhibition of bovine platelet PDE3; design: species or system Bos taurus; outline: as §4
# hERG (KCNH2) = hERG (KCNH2) (Homo sapiens, UniProt Q12809); experiment: Inhibition of human ERG at 10 uM
# Sequence of hERG (KCNH2) (Q12809 whole entry): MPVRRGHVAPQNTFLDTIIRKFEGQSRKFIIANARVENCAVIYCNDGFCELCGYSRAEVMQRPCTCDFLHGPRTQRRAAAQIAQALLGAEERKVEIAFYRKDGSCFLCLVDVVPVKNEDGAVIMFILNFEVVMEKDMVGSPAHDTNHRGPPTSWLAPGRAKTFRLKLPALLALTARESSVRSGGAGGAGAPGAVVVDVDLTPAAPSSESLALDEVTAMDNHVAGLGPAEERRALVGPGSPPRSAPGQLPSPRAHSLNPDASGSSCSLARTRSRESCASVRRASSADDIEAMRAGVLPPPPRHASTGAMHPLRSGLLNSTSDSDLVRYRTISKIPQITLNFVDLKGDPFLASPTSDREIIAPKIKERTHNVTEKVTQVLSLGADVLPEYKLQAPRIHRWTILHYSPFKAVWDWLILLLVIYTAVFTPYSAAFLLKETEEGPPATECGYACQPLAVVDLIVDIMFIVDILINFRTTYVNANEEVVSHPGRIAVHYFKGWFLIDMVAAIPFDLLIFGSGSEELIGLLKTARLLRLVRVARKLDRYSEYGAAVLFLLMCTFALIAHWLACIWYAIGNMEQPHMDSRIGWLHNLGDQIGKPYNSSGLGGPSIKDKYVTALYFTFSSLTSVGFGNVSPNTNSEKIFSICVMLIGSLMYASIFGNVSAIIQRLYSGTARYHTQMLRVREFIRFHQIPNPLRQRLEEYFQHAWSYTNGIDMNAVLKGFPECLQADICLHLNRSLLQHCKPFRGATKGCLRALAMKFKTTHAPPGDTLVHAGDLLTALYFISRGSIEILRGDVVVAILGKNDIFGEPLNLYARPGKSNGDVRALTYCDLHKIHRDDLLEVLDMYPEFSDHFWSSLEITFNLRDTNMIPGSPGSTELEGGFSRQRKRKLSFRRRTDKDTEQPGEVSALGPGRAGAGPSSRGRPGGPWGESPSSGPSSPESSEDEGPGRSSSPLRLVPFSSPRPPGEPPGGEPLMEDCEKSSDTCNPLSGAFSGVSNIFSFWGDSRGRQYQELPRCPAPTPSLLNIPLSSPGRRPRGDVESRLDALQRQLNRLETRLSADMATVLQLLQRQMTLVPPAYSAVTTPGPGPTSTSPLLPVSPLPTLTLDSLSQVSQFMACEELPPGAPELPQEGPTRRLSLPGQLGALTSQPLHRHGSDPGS
# Phosphodiesterase 4 = Phosphodiesterase 4 (Homo sapiens, UniProt P27815+Q08499+Q07343+Q08493); experiment: Inhibition of human recombinant PDE4; assay type: protein assay; outline: as §4
# [22] = Inhibition of bovine heart PDE2; design: species or system Bos taurus; outline: as §4
IC50 [1] [nM],IC50 [2] [nM],IC50 [3] [nM],remaining at 1 h [4] [%],SMILES,further results
320,1,5200,16,CCC(=O)N(C)c1cc2c(NCc3ccc(OC)c(Cl)c3)ncnc2c(CCO)c1OC,remaining at 1 h [6]: > 90%; remaining at 1 h [7]: > 90%; inhibition (Oryctolagus cuniculus [8]): Active; Papp [9]: 17 ×10⁻⁶ cm/s
–,1,–,5.5,CCC(=O)N(CC)c1cc2c(NCc3ccc(OC)c(Cl)c3)ncnc2c(CCO)c1OC,–
7950,12,–,–,COc1ccc(CNc2ncnc3c(CCO)c(OC)c(NS(=O)(=O)N(C)C)cc23)cc1Cl,Stability (Liver microsomes): Unstable

# The remaining lines, values behind:
SMILES,IC50 [1] [nM],IC50 [2] [nM],IC50 [3] [nM],remaining at 1 h [4] [%],further results
COC(=O)Nc1cc2c(NCc3ccc(OC)c(Cl)c3)ncnc2c(CCO)c1OC,710,3,5700,72,–
COc1ccc(CNc2ncnc3c(CCO)c(OC)c(N(C)C(=O)C(C)C)cc23)cc1Cl,1100,3,–,4.8,–
COc1ccc(CNc2ncnc3c(CCO)c(OC)c(N(C)C(=O)C4CC4)cc23)cc1Cl,340,1,–,25,–
COc1ccc(CNc2ncnc3c(CCO)c(OC)c(NS(C)(=O)=O)cc23)cc1Cl,–,11,–,–,Stability (Liver microsomes): Unstable
COC(=O)N(C)c1cc2c(NCc3ccc(OC)c(Cl)c3)ncnc2c(CCO)c1OC [listing 1 of 2 here],–,–,–,–,inhibition (Oryctolagus cuniculus [5]): Active
CCC(=O)Nc1cc2c(NCc3ccc(OC)c(Cl)c3)ncnc2c(CCO)c1OC,–,–,–,3,remaining at 1 h [6]: 85%; remaining at 1 h [7]: 96%
CCOC(=O)Nc1cc2c(NCc3ccc(OC)c(Cl)c3)ncnc2c(CCO)c1OC,600,17,5000,–,–
CN1CC(=O)N2[C@H](c3ccc4c(c3)OCO4)c3[nH]c4ccccc4c3C[C@@H]2C1=O,3000,–,–,–,inhibition (Oryctolagus cuniculus [8]): Active
COC(=O)N(C)c1cc2c(NCc3ccc(OC)c(Cl)c3)ncnc2c(CCO)c1OC.Cl,–,–,–,–,Tmax [10]: 0.2 h; AUC(0-t) [11]: 2760 ng·h/mL; Cmax [12]: 420 ng/mL; half-life [13]: 2.25 h; Tmax [14]: 2.4 h; AUC(0-t) [15]: 540 ng·h/mL; Cmax [16]: 870 ng/mL; half-life [17]: 4.2 h
COC(=O)N(C)c1cc2c(NCc3ccc(OC)c(Cl)c3)ncnc2c(CCO)c1OC [listing 2 of 2 here],140,0.6,12000,85,solubility [18]: > 2000 µg/mL; IC50 [19]: 12000 nM; CC50 [20]: 85000 nM; IC50 [21]: 43000 nM; inhibition at 10 µM (hERG (KCNH2)): < 20%; IC50 (Phosphodiesterase 4): 84000 nM; IC50 [22]: 32000 nM; Papp [9]: 35 ×10⁻⁶ cm/s
